From PubChem BioAssay
Rows were chosen to be rich in hits. Some 2.2% of all compounds tested hit in one or more screens of this group.
STAT3 blocker = inhibitors of IL-6 induced STAT3 signaling. U3A cells, IL-6 STAT3-luciferase reporter, luminescence; host cell line lacks STAT1. 0.89% of 190,000 active. AID 862. inhibition, % at 5.5 µM;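 active means inhibition above the mean inhibition across all screened compounds plus 3 SD, cut at about 44% in these data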;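 further: 0% = DMSO only wells and 100% = 100 µM nifuroxazide control wells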
FLuc stim CS = firefly luciferase counter-screen for stimulation assays | P08659 | activation factor at 10 µM | 200,000 tested, under 10 active | ATPlite luciferase biochemical, luminescence, 10 min; 0 = ATP-free wells, 1 = DMSO control;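 active means luciferase activation factor, scaled between plate controls, of at least 2 with compound at 10 µM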
Target sequence (P08659 whole entry, looked up): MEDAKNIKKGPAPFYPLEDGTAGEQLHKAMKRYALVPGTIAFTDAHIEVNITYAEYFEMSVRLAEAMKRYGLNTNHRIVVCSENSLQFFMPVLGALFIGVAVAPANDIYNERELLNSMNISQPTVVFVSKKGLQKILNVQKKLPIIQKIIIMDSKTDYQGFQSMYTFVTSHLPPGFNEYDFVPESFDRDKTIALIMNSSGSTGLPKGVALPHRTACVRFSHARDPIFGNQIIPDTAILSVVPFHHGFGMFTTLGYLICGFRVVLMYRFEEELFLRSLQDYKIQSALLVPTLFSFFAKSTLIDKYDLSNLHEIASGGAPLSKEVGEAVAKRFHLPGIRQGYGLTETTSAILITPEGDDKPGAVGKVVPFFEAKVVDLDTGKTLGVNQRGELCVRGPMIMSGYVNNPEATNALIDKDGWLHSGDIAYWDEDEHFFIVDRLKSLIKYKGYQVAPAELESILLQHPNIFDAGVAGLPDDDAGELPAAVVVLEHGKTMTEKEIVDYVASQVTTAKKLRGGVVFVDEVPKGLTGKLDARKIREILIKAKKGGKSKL
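Material: Luciferase/luciferin reagent mix; Doses: test compounds dosed from 2 mM stocks in 100% DMSO; Schedule: 10 min incubation after luciferase reagent addition, room temperature; Measured by: luminescence from luciferase reaction; Read-out: luminescence gain marking luciferase activators.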
C8 TRAIL sens = sensitizes caspase-8 expressing cells to TRAIL; AID 624354; 1% of 360,000 active; NB7+C8 cells + TRAIL, ATPlite viability luminescence; inhibition (viability loss, TRAIL sensitization), % at 10 µM;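 active means compounds causing at least 50% loss of cell viability in the single-dose screen, relative to plate controls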
FLuc inh counter = Photinus pyralis luciferase inhibition counter-screen; P08659; ATPLite firefly luciferase biochemical luminescence, 10 min; inhibition, % at 10 µM; 1.5% of 200,000 active; AID 1006;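 active means inhibition above about 50% when tested at 10 µM, limit read from the data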
HSP90 inh = HSP90 refolding inhibition in rabbit reticulocyte lysate. inhibition, % at 5.6 µM. luciferase refolding luminescence, 3 h. 0.91% of 290,000 active. AID 1789;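 active means inhibition above the screen-wide mean plus 3 SD, computed separately per campaign, cut at about 16% in these data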;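 further: 0% = DMSO wells and 100% = 60 µM geldanamycin wells; inhibitors lower the luminescence because luciferase stays unfolded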
PPC-1+TRAIL kill = compounds killing PPC-1 cancer cells with TRAIL present (potentiator screen, no TRAIL-free arm). 0.41% of 220,000 active. AID 1443. cell killing (% activity), % at 4 µM or 5 µM. PPC-1 cells + TRAIL, ATPLite viability luminescence;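 active means cell killing above 50% in the first pass at 4 µM, then a duplicate retest at 5 µM averaging 50% or more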;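 further: plate controls were cells with TRAIL plus DMSO for no effect and medium-only wells lacking cells for full effect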
Numbers without * were called inactive; · = not tested or not shown.

SMILES | STAT3 blocker | FLuc stim CS | C8 TRAIL sens | FLuc inh counter | HSP90 inh | PPC-1+TRAIL kill
COc1cccc(N2CCN(c3ncnc4c3cnn4-c3ccc(C)cc3C)CC2)c1 | 42.9 | 1 | 92.8* | -3.6 | -2.0 | 20.6
N/C(=N\OC(=O)c1ccccc1Cl)c1cccnc1 | -7.2 | 0.2 | 68.7* | 83.4* | -1.5 | 29.0
COc1ccc(-n2c(-c3ccccc3)nnc2-c2ccc(Cl)cc2)cc1 | -1.6 | 1 | 9.8 | -2.3 | -2.2 | 23.7
Cc1cc(=O)n2[nH]c(-c3ccc(F)cc3)nc2n1 | 7.7 | 0.3 | 50.5* | 65.9* | -2.8 | 37.1
COC(=O)c1c(C)[nH]c(C(=O)/C=C/c2ccc(C)cc2)c1C | · | · | 11.1 | · | 14.3 | 5.1
CC1(C)N=C(N)N=C(N)N1c1ccc(OCC(=O)Nc2ccccc2)c(Cl)c1 | · | · | 80.6* | · | · | ·
CCCCC1Cc2[nH][nH]c(=O)c2C(c2ccc(Cl)cc2)O1 (configuration not stated) | · | · | -28.3 | · | · | ·
COc1cc(OC)cc(C2=Cc3ccccc3C(CC(=O)c3ccco3)N2c2ccc(-c3cccnc3)cc2)c1 (configuration not stated) | · | · | -16.1 | · | · | ·
Cc1ccc(NC2=C/C(=N/S(=O)(=O)c3cccs3)c3ccccc3C2=O)cc1 | -34.1 | 0.9 | 95.1* | 9.2 | 0.6 | 37.5
O=C(Nc1ccc2c(c1)OCO2)c1ccc2c(c1)OCO2 | 36.4 | 0.2 | 71.5* | 83.2* | 6.5 | 48.1
c1ccc(-c2nc3ccccc3s2)nc1 | 24.4 | 0.4 | 17.4 | 61.1* | 4.7 | 14.0
CS(=O)(=O)c1ccc(C(=O)OCC(=O)N2CCN(CCC3CCCCC3)CC2)cc1[N+](=O)[O-] | · | · | 88.7* | · | · | ·
CC(C)(C)c1ccc(/C=N/Nc2cccc(C(=O)O)c2)cc1 | 45.9* | 0.5 | 33.3 | 47.5 | 13.5 | 12.4
O=C(CCNC(=O)c1ccccc1Cl)Nc1ccc2c(c1)OCO2 | 3.3 | 1 | 4.7 | 1.8 | 2.3 | 12.9
Cc1ccc(-c2noc(-c3ccccc3Br)n2)cc1 | -17.0 | 0.3 | 51.3* | 67.3* | -4.8 | 35.7
O=C1NC(c2ccc(Br)cc2)Nc2ccccc21 (configuration not stated) | · | · | 33.4 | · | -1.9 | ·
COc1ccc(NCC(=O)N/N=C/C=C/c2ccccc2[N+](=O)[O-])cc1 | 9.7 | 1 | -14.8 | 0.8 | 3.0 | 4.9
O=C(NC(=S)N1CCCC1)c1ccccc1F | · | · | 8.7 | · | · | ·
Cc1nc(Cl)c(C(=O)NCc2ccccc2)c(C)c1Cl | 20.0 | 1.1 | 13.1 | -6.4 | -0.3 | 23.5
COc1cccc(N(CC(=O)NCCSc2ccccn2)S(=O)(=O)c2ccccc2)c1 | · | · | 7.0 | · | -1.8 | ·
Cc1cc(Cl)c(S(=O)(=O)N2CCN(c3ccccn3)CC2)cc1OCC(=O)NC1CCCCC1 | · | · | 22.2 | · | 2.4 | 7.3
CC(C)Cn1c([N+](=O)[O-])nc2c1c(=O)[nH]c(=O)n2C | · | · | 20.4 | · | -5.8 | 0.9
COc1ccc(NC(=O)c2ccc3c(=O)n(-c4ccc(OC)cc4OC)c(=S)[nH]c3c2)c(OC)c1 | 24.8 | 1.1 | -4.0 | -5.4 | -4.2 | 15.4
c1ccc(-c2noc(CC3CCCCC3)n2)nc1 | 16.6 | 0.5 | 21.3 | 51.7* | 1.0 | 0.3
Cc1ccc(C(=O)NNC(=S)NC(=O)c2ccco2)cc1 | 5.6 | 1 | 18.8 | 4.2 | -1.7 | 7.3
SMILES | STAT3 blocker | FLuc stim CS | C8 TRAIL sens | FLuc inh counter | HSP90 inh | PPC-1+TRAIL kill
O=C(COc1cc(F)ccc1[N+](=O)[O-])NCC1CCCO1 (configuration not stated) | · | · | 1.1 | · | · | ·
N=c1oc2cc(O)ccc2cc1C(=O)Nc1ccc(Cl)cc1 | · | · | 48.5* | · | 2.6 | ·
CCc1ccc([C@@H]2CC=C(C(=O)O)[C@H](c3ccc(F)cc3)N2S(=O)(=O)c2ccc(C)cc2)cc1 | · | · | 6.4 | · | · | ·
CCOc1cc(/C=N/NC(=O)C2CCCC2)ccc1OC(C)C | · | · | 10.2 | · | -1.6 | ·
CCOC(=O)C(C)Sc1nnc(NC(=O)c2ccc3c(c2)OCO3)s1 (configuration not stated) | 15.6 | 0.9 | 16.5 | 12.1 | 4.4 | 12.3
Brc1cc2c(cc1-c1nc3ccccc3s1)OCO2 | · | · | -2.7 | · | 2.0 | ·
CS(=O)(=O)NCCOc1ccc(S(=O)(=O)NCCOc2ccccc2)cc1 | 1.5 | 1 | -0.5 | -0.9 | -0.6 | 12.8
Cc1ccc(Nc2nc(C)cs2)cc1 | 19.7 | 0.5 | 20.9 | 54.1* | 3.0 | ·
CC(=O)c1ccc(NC(=S)N2CCCC(CO)C2)cc1 (configuration not stated) | 15.4 | 0.5 | 19.4 | 52.2* | 1.7 | 34.1
N/C(=N\OC(=O)c1ccco1)c1ccccn1 | 7.2 | 0.4 | -0.8 | 55.1* | 4.1 | 13.0
CCC(=O)Oc1cccc(C(=O)Nc2cccc(NC(=O)c3ccco3)c2)c1 | · | · | 4.1 | · | 3.4 | ·
Cn1c(N)c(C(=O)c2cc(-c3ccccn3)nc3ccccc23)c(=O)[nH]c1=O | 4.7 | 0.9 | -19.3 | 11.4 | 2.0 | 5.1
CCOC(=O)c1sc(/N=C/c2ccc(O)cc2O)cc1C | 6.9 | 0.1 | 10.8 | 86.1* | 2.5 | 21.7
CCN(CC)c1ccc(C2NC(=O)c3ccccc3N2)cc1 (configuration not stated) | · | · | 91.9* | · | · | ·
CC(C)c1ccc(-n2nc3ccc(N)cc3n2)cc1 | 22.3 | 0.1 | 67.6* | 87.3* | 1.3 | 19.8
O=C(COc1ccc2ccccc2c1)NNC(=O)Cc1ccccc1 | 12.7 | 1.1 | -6.2 | -13.0 | 3.4 | -3.5
O=C(Nc1nc2ccccc2s1)c1cnccn1 | 36.0 | 0.4 | 34.2 | 59.3* | 6.0 | 37.3
CCN(CC)CCCNc1nc2cc(OC)c(OC)cc2c2nc(-c3cccnc3)nn12 | -31.8 | 1.1 | 25.4 | -5.4 | 1.6 | -4.3
CCCC1=NN(c2ccc([N+](=O)[O-])cc2)C(=O)/C1=C/N(C)C | -22.8 | 1 | -1.0 | -2.7 | 0.4 | 20.3
O=C(COC(=O)c1ccccc1)NC1CCCCCC1 | · | · | 4.3 | · | · | ·
CC1(C)CC[C@]2(C(=O)n3ccnc3)CC[C@]3(C)[C@H](C(=O)C=C4[C@@]5(C)C=C(C#N)C(=O)C(C)(C)[C@@H]5CC[C@]43C)[C@@H]2C1 | · | · | 88.1* | · | · | ·
O=S(=O)(c1ccccc1)c1nnn2c1nc(NC1CCN(Cc3ccccc3)CC1)c1ccccc12 | · | · | 75.9* | · | 1.1 | ·
CN(C)c1ccc(/C=N\NC(=O)c2csnn2)cc1 | 37.4 | 0.4 | 25.9 | 60.2* | 11.1 | 34.9
Cc1cccc(N(CC(=O)NCc2ccccc2)C(=O)Cn2nnc(-c3ccc(C)o3)n2)c1 | 0.0 | 1.1 | 1.0 | -6.6 | 4.3 | 4.8
